Results on 20 compounds are retold here after ChEMBL document CHEMBL1132804, “Inhibitors of src tyrosine kinase: the preparation and structure-activity relationship of 4-anilino-3-cyanoquinolines and 4-anilinoquinazolines” (Bioorg Med Chem Lett, 2000).

pIC50: −log10 of the molar value.

T1 sequence (P12931 2-536 limits assumed): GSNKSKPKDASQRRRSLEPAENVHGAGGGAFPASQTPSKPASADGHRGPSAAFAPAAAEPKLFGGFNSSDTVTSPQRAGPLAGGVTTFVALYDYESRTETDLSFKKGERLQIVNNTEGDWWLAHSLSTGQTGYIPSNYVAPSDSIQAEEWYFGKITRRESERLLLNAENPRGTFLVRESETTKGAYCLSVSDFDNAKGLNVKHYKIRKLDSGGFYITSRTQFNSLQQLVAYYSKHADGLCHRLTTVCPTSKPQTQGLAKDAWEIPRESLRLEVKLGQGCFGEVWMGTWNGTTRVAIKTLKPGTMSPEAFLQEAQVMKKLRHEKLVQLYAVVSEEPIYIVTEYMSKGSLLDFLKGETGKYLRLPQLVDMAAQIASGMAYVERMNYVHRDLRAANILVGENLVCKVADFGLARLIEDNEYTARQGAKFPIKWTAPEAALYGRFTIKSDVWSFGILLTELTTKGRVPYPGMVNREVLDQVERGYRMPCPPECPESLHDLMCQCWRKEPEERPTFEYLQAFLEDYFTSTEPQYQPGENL

The target in the first assay is T1, Proto-oncogene tyrosine-protein kinase Src (Homo sapiens, UniProt P12931). Description: Inhibition of Src kinase at 500 nM ATP. Put shortly:
(§1)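 ATP-dependence study in the same ELISA format. Human c-Src protein (3 units/reaction) and cdc2 substrate peptide were in Tris-HCl pH 7.5 buffer with MgCl₂, EGTA and Na₃VO₄. Compound preincubation was 10 min at 30 °C. The reaction was started with ATP at four final levels (100, 500, 1000, 5000), run 1 h at 30 °C and stopped with EDTA. IC50 was determined at each ATP level.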
With `COc1cc2ncc(C#N)c(Nc3cc(OC)c(OC)c(OC)c3)c2cc1OC`, the pIC50 (in general, the negative decadic logarithm of the IC50, by convention in mol/L) was 6.97.

The target of another assay is T1, Proto-oncogene tyrosine-protein kinase Src. Put plainly: Inhibition of Src kinase at 1000 nM ATP. Put shortly:
as §1
For `COc1cc2ncc(C#N)c(Nc3cc(OC)c(OC)c(OC)c3)c2cc1OC`, the negative-log IC50 (pIC50) is 6.72.

For a further assay the target is unchanged. Description: Inhibition of Src kinase at 100 nM ATP. The procedure, abridged: as §1
`COc1cc2ncc(C#N)c(Nc3cc(OC)c(OC)c(OC)c3)c2cc1OC` gave a negative logarithm of the IC50 (pIC50) of 7.47.

A further assay has the same target. Put plainly: In vitro inhibition of c-src tyrosine kinase. Put shortly: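 ELISA tyrosine kinase kit format. ATP was then added to start the reaction, which ran 1 h at 30 °C and was stopped with EDTA. Duplicate testing; IC50 is the average of two determinations.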
For `COc1cc2ncc(CO)c(Nc3cc(OC)c(OC)c(OC)c3)c2cc1OC`, the negative logarithm of the IC50 (pIC50) was under 5.00. As to `COc1cc2ncnc(Nc3cc(OC)c(OC)c(OC)c3)c2cc1OC`, the pIC50 was 6.55. As for `COc1cc2ncc(C#N)c(Nc3cc(OC)c(OC(C)C)c(OC)c3)c2cc1OC`, the pIC50 was 6.96.

`COc1cc2nccc(Nc3cc(OC)c(OC)c(OC)c3)c2cc1OC`: the negative-log IC50 (pIC50) was 6.70. The same measure, in the same setting: in the case of `COc1cc2c(Nc3cc(OC)c(OC)c(OC)c3)c(C#N)cnc2cc1OCCCN1CCCCC1` it was 8.28; in that of `CCCCCCCCCCCCOc1c(OC)cc(Nc2c(C#N)cnc3cc(OC)c(OC)cc23)cc1OC`, 6.74; in that of `COc1cc2ncnc(Nc3cc(OC)c(OC(C)(C)C)c(OC)c3)c2cc1OC`, 5.57. The same measure, in the same setting: under `CCOc1c(OC)cc(Nc2c(C#N)cnc3cc(OC)c(OC)cc23)cc1OC` stands 7.20; under `COc1cc2ncnc(Nc3cc(OC)c(OC(C)C)c(OC)c3)c2cc1OC`, 6.08; under `CCCCCCCCCCCCOc1c(OC)cc(Nc2ncnc3cc(OC)c(OC)cc23)cc1OC`, 5.28. In turn, `CCOC(=O)c1cnc2cc(OC)c(OC)cc2c1Nc1cc(OC)c(OC)c(OC)c1` showed a negative logarithm of the IC50 (pIC50) of under 5.00. Compound `COc1cc2ncc(C#N)c(Nc3cc(OC)c(OC)c(OC)c3)c2cc1OC` gave a pIC50 of 7.46. In the case of `COc1cc2ncc(C#N)c(Oc3cc(OC)c(OC)c(OC)c3)c2cc1OC`, the pIC50 was 6.54.

`CCCCOc1c(OC)cc(Nc2ncnc3cc(OC)c(OC)cc23)cc1OC` gave a pIC50 of 6.31.

`COc1cc2ncc(C#N)c(Nc3cc(OC)c(OC)c(OC)c3C)c2cc1OC` showed a negative-log IC50 (pIC50) of 6.33. `COc1ccc(Nc2c(C#N)cnc3cc(OC)c(OC)cc23)cc1OC`: the pIC50 was 6.02. The same measure, in the same setting: in the case of `COc1cc2ncc(C#N)c(Nc3cc(OC)c(OC)c(OC)c3Br)c2cc1OC` it was 6.77; in that of `CCOc1c(OC)cc(Nc2ncnc3cc(OC)c(OC)cc23)cc1OC`, 6.47; in that of `COc1cc2c(Nc3cc(OC)c(OC)c(OC)c3)c(C#N)cnc2cc1OCCCN1CCC(O)CC1`, 8.26. `COc1cc(Nc2c(C#N)cnc3cc(OC)c(OC)cc23)cc(OC)c1` gave a negative-log IC50 (pIC50) of 6.01.

For the next assay the target is unchanged. Description: Inhibition of Src kinase at 5000 nM ATP. The procedure, abridged:
as §1
Compound `COc1cc2ncc(C#N)c(Nc3cc(OC)c(OC)c(OC)c3)c2cc1OC` gave a pIC50 of 6.19.
